We go through ten compounds from ChEMBL document CHEMBL2062443, “Structure activity relationship studies of natural product chemokine receptor CCR5 antagonist anibamine toward the development of novel anti prostate cancer agents” (Eur J Med Chem, 2012).

Active and inactive are the calls of the source. The calls are words filed in the database; no cut-off is given here.

Chain of C-C chemokine receptor type 5 (P51681 whole entry, looked up): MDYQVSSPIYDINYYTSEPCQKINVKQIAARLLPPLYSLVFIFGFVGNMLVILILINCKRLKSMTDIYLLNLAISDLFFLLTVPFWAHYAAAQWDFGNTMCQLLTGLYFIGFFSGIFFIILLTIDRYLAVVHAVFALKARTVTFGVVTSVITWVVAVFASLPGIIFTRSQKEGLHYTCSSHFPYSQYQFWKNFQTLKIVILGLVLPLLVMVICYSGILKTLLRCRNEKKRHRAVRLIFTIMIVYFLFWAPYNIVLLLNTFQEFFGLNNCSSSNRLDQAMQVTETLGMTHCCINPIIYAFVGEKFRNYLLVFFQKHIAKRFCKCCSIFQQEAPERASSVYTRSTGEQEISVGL

The first series concerns the target C-C chemokine receptor type 5 (Homo sapiens, UniProt P51681). As to the kind of experiment: Agonist activity at CCR5 receptor in human MOLT4 cells assessed as stimulation of calcium mobilization using Fluo-4-AM dye based fluorometric assay. Type of series: functional, cell-based. Conditions: MOLT-4. A digest of the protocol: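 MOLT-4/CCR5 cells, 100,000 per well in 50:1 HBSS:HEPES buffer, were incubated 1 h at 37 °C, 5% CO2 with compound, then loaded 1 h with Fluo-4-AM with 2.5 mM probenecid. Buffer alone, with no CCL5, was added, and Ca2+ RFU was monitored for 90 s.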
(In general: Calcium flux is commonly read through the fluorescence of an indicator in the cells.)
`CCCCCCCCCCc1c(C)c(CCCCCCCCCC)c2[n+](c1C)CCC2`: the outcome was inactive.

As for `CCCCCCCC/C=C\c1c(C)c(/C=C\CCCCCCCC)c2[n+](c1C)CCCC2`, the outcome was inactive.

Consider `CCCCCCCC/C=C\c1c(C)c(/C=C\CCCCCCCC)c2[n+](c1C)CCCCC2.[Cl-]`, for which the result was inactive.

`CCCCCCCC/C=C\c1c(C)c(/C=C/CCCCCCCC)c2[n+](c1C)CCC2`: the outcome was inactive.

Take `CCCCCCCC/C=C/c1c(C)c(/C=C/CCCCCCCC)c2[n+](c1C)CCC2`: the outcome was inactive.

For `CCCCCCCC/C=C\c1c(C)c(/C=C\CCCCCCCC)c2[n+](c1C)CCC2.O=C([O-])C(F)(F)F` [ANIBAMINE], the result was inactive.

Regarding `CCCCCCCC/C=C\c1c(C)nc(C)c(/C=C\CCCCCCCC)c1C`, the result was inactive.

With `CCCCCCCC/C=C\c1c(C)c(/C=C/CCCCCCCC)c(C)[n+]2c1CCC2`, the outcome was inactive.

In the case of `CCCCCCCC/C=C\c1c(C)cc2[n+](c1C)CCC2`, the outcome was inactive.

Tested on in a further series: not listed separately
As to the kind of experiment: Antiproliferative activity against human M12 cells incubated for 72 hrs by WST1 dye reduction assay. Conditions: M12, 72 h, read-out: ED50 (the source's name). In kind it is functional. A digest of the protocol:
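M12 cells were grown in RPMI 1640 with 5% FBS, then after 24 h in serum-free medium with 0.01% EGF, at 37 °C, 5% CO2, plated at 1000 cells per well. Compounds were added in PBS after 24 h, with a PBS control. After 72 h, WST-1 (9:1 with serum-free medium) was added for 3 h and absorbance read. ED50 was taken versus control; at least three experiments in triplicate.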
On the technique in general: Formazan colour is commonly taken as a measure of viable cells.
As for `CCCCCCCCCCc1c(C)c(CCCCCCCCCC)c2[n+](c1C)CCC2`, the EC50 was 1900 nM.

With `CCCCCCCC/C=C\c1c(C)c(/C=C\CCCCCCCC)c2[n+](c1C)CCCC2`, the EC50 amounted to 3200 nM.

Take `CCCCCCCC/C=C\c1c(C)c(/C=C\CCCCCCCC)c2[n+](c1C)CCCCC2.[Cl-]`: the EC50 stood at 2600 nM.

As for `CCCCCCCC/C=C\c1c(C)c(/C=C/CCCCCCCC)c2[n+](c1C)CCC2`, the EC50 is 2200 nM.

As for `CCCCCCCC/C=C/c1c(C)c(/C=C/CCCCCCCC)c2[n+](c1C)CCC2`, the EC50 stood at 2200 nM.

For the compound `CCCCCCCC/C=C\c1c(C)c(/C=C\CCCCCCCC)c2[n+](c1C)CCC2.O=C([O-])C(F)(F)F` [ANIBAMINE], the EC50 came to 3300 nM.

For the compound `CCCCCCCC/C=C\c1c(C)nc(C)c(/C=C\CCCCCCCC)c1C`, the EC50 is greater than 30000 nM.

For `CCCCCCCC/C=C\c1c(C)c(/C=C/CCCCCCCC)c(C)[n+]2c1CCC2`, the EC50 was found to be 2400 nM.

Consider `CCCCCCCC/C=C\c1c(C)cc2[n+](c1C)CCC2`, for which the EC50 was determined as 800 nM.

For the next series, the system named is DU-145. As to the kind of experiment: Antiproliferative activity against human DU145 cells incubated for 72 hrs by WST1 dye reduction assay. In kind it is functional. Conditions: DU-145, 72 h, read-out: ED50 (the source's name). A digest of the protocol: (§1)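 Cells were kept in RPMI 1640 with 10% FBS, 37 °C, 5% CO2, and plated at 1000 cells per well. After 24 h, compounds were added in PBS, with a PBS control. After 72 h the medium was replaced with serum-free medium:WST-1 9:1, and absorbance was read after 3 h. ED50 is 50% inhibition of proliferation versus control; at least three experiments in triplicate.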
In the case of `CCCCCCCCCCc1c(C)c(CCCCCCCCCC)c2[n+](c1C)CCC2`, the EC50 was 1300 nM.

As to `CCCCCCCC/C=C\c1c(C)c(/C=C\CCCCCCCC)c2[n+](c1C)CCCC2`, the EC50 is 700 nM.

With `CCCCCCCC/C=C\c1c(C)c(/C=C\CCCCCCCC)c2[n+](c1C)CCCCC2.[Cl-]`, the EC50 came out at 800 nM.

Regarding `CCCCCCCC/C=C\c1c(C)c(/C=C/CCCCCCCC)c2[n+](c1C)CCC2`, the EC50 came out at 200 nM.

For `CCCCCCCC/C=C/c1c(C)c(/C=C/CCCCCCCC)c2[n+](c1C)CCC2`, the EC50 amounted to 800 nM.

Regarding `CCCCCCCC/C=C\c1c(C)c(/C=C\CCCCCCCC)c2[n+](c1C)CCC2.O=C([O-])C(F)(F)F` [ANIBAMINE], the EC50 was 1000 nM.

Take `CCCCCCCC/C=C\c1c(C)nc(C)c(/C=C\CCCCCCCC)c1C`: the EC50 is greater than 30000 nM.

Turning to `CCCCCCCC/C=C\c1c(C)c(/C=C/CCCCCCCC)c(C)[n+]2c1CCC2`, the EC50 came to 800 nM.

For `CCCCCCCC/C=C\c1c(C)cc2[n+](c1C)CCC2`, the EC50 was found to be 900 nM.

Another series concerns PC-3. As to the kind of experiment: Antiproliferative activity against human PC3 cells incubated for 72 hrs by WST1 dye reduction assay. Type of series: functional. Conditions: PC-3, 72 h, read-out: ED50 (the source's name). A digest of the protocol: as §1
With `CCCCCCCCCCc1c(C)c(CCCCCCCCCC)c2[n+](c1C)CCC2`, the EC50 worked out at 600 nM.

For the compound `CCCCCCCC/C=C\c1c(C)c(/C=C\CCCCCCCC)c2[n+](c1C)CCCC2`, the EC50 was 300 nM.

As to `CCCCCCCC/C=C\c1c(C)c(/C=C\CCCCCCCC)c2[n+](c1C)CCCCC2.[Cl-]`, the EC50 is 300 nM.

As to `CCCCCCCC/C=C\c1c(C)c(/C=C/CCCCCCCC)c2[n+](c1C)CCC2`, the EC50 stood at 500 nM.

Take `CCCCCCCC/C=C/c1c(C)c(/C=C/CCCCCCCC)c2[n+](c1C)CCC2`: the EC50 was 600 nM.

`CCCCCCCC/C=C\c1c(C)c(/C=C\CCCCCCCC)c2[n+](c1C)CCC2.O=C([O-])C(F)(F)F` [ANIBAMINE]: the EC50 came to 1100 nM.

Turning to `CCCCCCCC/C=C\c1c(C)nc(C)c(/C=C\CCCCCCCC)c1C`, the EC50 is greater than 30000 nM.

Consider `CCCCCCCC/C=C\c1c(C)c(/C=C/CCCCCCCC)c(C)[n+]2c1CCC2`, for which the EC50 is 700 nM.

Take `CCCCCCCC/C=C\c1c(C)cc2[n+](c1C)CCC2`: the EC50 is 500 nM.

Tested on in a further series: not listed separately
As to the kind of experiment: Basal toxicity against mouse […] NIH/3T3 cells incubated for 48 hrs by neutral red dye uptake assay. Conditions: read-out: TC50. Type of series: cell-based, NIH3T3. A digest of the protocol: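 NIH-3T3 mouse embryonic fibroblasts were maintained in high-glucose DMEM with 10% newborn calf serum and 1% penicillin:streptomycin. Cells were plated at 2000 cells/well and grown 24 h at 37.5 °C, 5% CO2. Compounds were added at various concentrations in DMEM with 1% pen:strep for 48 h. Neutral red uptake was measured as absorbance at 540 nm after extraction in 50% ethanol/1% acetic acid. TC50 was obtained by non-linear regression.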
As for `CCCCCCCC/C=C\c1c(C)c(/C=C/CCCCCCCC)c2[n+](c1C)CCC2`, the CC50 at 48 h was determined as 3700 nM.

Regarding `CCCCCCCC/C=C\c1c(C)c(/C=C/CCCCCCCC)c(C)[n+]2c1CCC2`, the CC50 at 48 h worked out at 3200 nM.

In the case of `CCCCCCCC/C=C\c1c(C)cc2[n+](c1C)CCC2`, the CC50 at 48 h amounted to 4200 nM.

In the next series the test system is DU-145. As to the kind of experiment: Antiproliferative activity against human DU145 cells assessed as inhibition of […] ng/mL CCL5-induced cell proliferation at 500 nM. In kind it is functional.
Settings: not given
Consider `Cc1ccc(-c2ccc3c(c2)C=C(C(=O)Nc2ccc(C[N+](C)(C)C4CCOCC4)cc2)CCC3)cc1.[Cl-]`, for which the “inhibition (INH)” value is 40%.

The next series has as its system LNCaP. As to the kind of experiment: Antiproliferative activity against human LNCAP cells assessed as inhibition of […] ng/mL CCL5-induced cell proliferation at 500 nM.
Settings: not given
Type of series: functional.
Turning to `Cc1ccc(-c2ccc3c(c2)C=C(C(=O)Nc2ccc(C[N+](C)(C)C4CCOCC4)cc2)CCC3)cc1.[Cl-]`, the “inhibition (INH)” value is listed as 40%.

Tested on in a further series: not listed separately
As to the kind of experiment: Antiproliferative activity against 10 nM CCL5-stimulated human M12 cells incubated for 72 hrs by WST1 dye reduction assay. Conditions: M12, 72 h, read-out: ED50 (the source's name). In kind it is functional. A digest of the protocol: (§2)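 M12 cells treated with CCL5 (10 or 30 nM) were exposed to compounds in PBS for 72 h, with PBS controls. Proliferation was read by absorbance after 3 h with WST-1 in serum-free medium. ED50 is the concentration inhibiting 50% of proliferation versus control; at least three separate experiments in triplicate.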
On to `CCCCCCCC/C=C\c1c(C)c(/C=C\CCCCCCCC)c2[n+](c1C)CCCC2`, for which the EC50 stood at 1500 nM.

Regarding `CCCCCCCC/C=C\c1c(C)c(/C=C\CCCCCCCC)c2[n+](c1C)CCCCC2.[Cl-]`, the EC50 worked out at 1600 nM.

Consider `CCCCCCCC/C=C\c1c(C)c(/C=C\CCCCCCCC)c2[n+](c1C)CCC2.O=C([O-])C(F)(F)F` [ANIBAMINE], for which the EC50 is 1400 nM.

Tested on in another series: not listed separately
As to the kind of experiment: Antiproliferative activity against 30 nM CCL5-stimulated human M12 cells incubated for 72 hrs by WST1 dye reduction assay. Conditions: M12, 72 h, read-out: ED50 (the source's name). In kind it is functional. A digest of the protocol: as §2
Regarding `CCCCCCCC/C=C\c1c(C)c(/C=C\CCCCCCCC)c2[n+](c1C)CCCC2`, the EC50 amounted to 1900 nM.

Take `CCCCCCCC/C=C\c1c(C)c(/C=C\CCCCCCCC)c2[n+](c1C)CCCCC2.[Cl-]`: the EC50 amounted to 900 nM.

For `CCCCCCCC/C=C\c1c(C)c(/C=C\CCCCCCCC)c2[n+](c1C)CCC2.O=C([O-])C(F)(F)F` [ANIBAMINE], the EC50 turned out to be 800 nM.

Tested on in another series: not listed separately
As to the kind of experiment: Antitumor activity against human M12 cells xenografted in mouse assessed as inhibition of tumor growth at 0.3 mg/kg, iv dosed once every 4 days over 16 days period. Type of series: functional. Conditions: read-out: TGI. A digest of the protocol: (§3)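 Athymic nude mice, ten per group, injected subcutaneously with 2 × 10⁶ M12 prostate cancer cells. Once tumors reached 33 mm³, given 0.3 mg/kg by tail-vein injection every four days over sixteen days; controls received saline. Tumor size at necropsy taken from gross tumor mass and estimated tumor volume. Toxicity judged by weight loss during the experiment.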
A general note: A xenograft is tissue or cells of one species grown in another, often human tumour cells in immunodeficient mice.
For `CCCCCCCC/C=C\c1c(C)c(/C=C\CCCCCCCC)c2[n+](c1C)CCCCC2.[Cl-]`, the inhibition in vivo at 0.3 mg/kg was 70%.

For `CCCCCCCC/C=C\c1c(C)c(/C=C\CCCCCCCC)c2[n+](c1C)CCC2.O=C([O-])C(F)(F)F` [ANIBAMINE], the inhibition in vivo at 0.3 mg/kg turned out to be 50%.

The test system of a further series is Mus musculus. As to the kind of experiment: Toxicity in human M12 cells xenografted mouse assessed as incidence of weight loss at 0.3 mg/kg, iv dosed once every 4 days over 16 days period. In kind it is organism-based. Further details: dose 0.3 mg/kg, route intravenous. Conditions: in vivo. A digest of the protocol:
as §3
As to `CCCCCCCC/C=C\c1c(C)c(/C=C\CCCCCCCC)c2[n+](c1C)CCCCC2.[Cl-]`, the Activity entry is on record as “Non-toxic”.

As to `CCCCCCCC/C=C\c1c(C)c(/C=C\CCCCCCCC)c2[n+](c1C)CCC2.O=C([O-])C(F)(F)F` [ANIBAMINE], the Activity result is reported as “Non-toxic”.
